Assay outcomes (PubChem)
MrgX1 ag = agonists of human MrgX1 receptor, primary screen, HEK293 cells, Fluo-4 calcium flux. Mas-related G-protein coupled receptor member X1 (Homo sapiens), Q96LB2. Fluo-4 calcium fluorescence, agonist mode; hits give high values. B-score at 10 µM. 0.44% of 310,000 active. AID 588627, 2011;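 active means calcium response B-score plate-corrected fluorescence ratio at least 3 library SD, with starting fluorescence B-score inside 5 SD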
Target sequence (Q96LB2 whole entry, looked up): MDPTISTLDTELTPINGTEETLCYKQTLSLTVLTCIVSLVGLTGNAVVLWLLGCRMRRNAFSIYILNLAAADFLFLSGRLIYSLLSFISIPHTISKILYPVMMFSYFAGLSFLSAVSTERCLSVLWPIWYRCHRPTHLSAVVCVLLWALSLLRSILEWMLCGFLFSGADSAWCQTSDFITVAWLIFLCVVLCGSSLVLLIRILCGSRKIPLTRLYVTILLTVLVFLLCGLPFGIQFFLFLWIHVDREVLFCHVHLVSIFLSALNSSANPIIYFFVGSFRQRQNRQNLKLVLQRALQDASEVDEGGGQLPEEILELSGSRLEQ
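Test system: HEK293 cells stably expressing human MrgX1 receptor; Input: fifteen thousand cells per well; Dosing: compound delivered in addition one of three; Schedule: overnight seeding, then 1 h dark dye loading; Technique: Fluo-4 NW calcium fluorescence; Measure: B-scored fluorescence response ratio; Controls: positive and negative controls per plate.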
MrgX1 allo act = positive allosteric modulators of MrgX1, primary screen, HEK293 cells, Fluo-4 calcium flux | Mas-related G-protein coupled receptor member X1 (Homo sapiens), Q96LB2 | B-score at 10 µM | FDSS; hits give high values | AID 588675, 2011 | 0.63% of 310,000 active;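 active means plate-corrected calcium response at least 3 library SD above typical, normal starting fluorescence, not activating the receptor alone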;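 further: compound read alongside a low EC10 to EC30 dose of BAM8-22 agonist; peak minus trough fluorescence over baseline measured at the second addition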
RGS4 inh = RGS4 inhibitors, primary screen, cell-based, HEK293 M3R inducible RGS4, calcium flux; B-score at 10 µM; Fluo-4 calcium flux; hits give high values; triggered by carbachol at its EC20; 0.45% of 310,000 active;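 active means B-score, a plate-corrected calcium signal, over three deviations above library mean, with baseline fluorescence within five deviations of library mean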;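 further: RGS4 expression induced by doxycycline in cells with stable M3 receptor; B-score is computed from the integrated fluorescence ratio over baseline after carbachol; higher B-score means a larger calcium signal and so more RGS4 inhibition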
Target sequence (P49798 whole entry, looked up): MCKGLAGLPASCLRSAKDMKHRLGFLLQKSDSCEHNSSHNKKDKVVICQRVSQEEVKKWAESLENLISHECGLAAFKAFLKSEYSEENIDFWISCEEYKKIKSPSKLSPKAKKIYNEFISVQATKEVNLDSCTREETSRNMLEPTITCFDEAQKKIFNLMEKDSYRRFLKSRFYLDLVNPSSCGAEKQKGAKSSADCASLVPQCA
MrgX1 antagonist = antagonists of human MrgX1 receptor, primary screen, HEK293 cells, Fluo-4 calcium flux. Mas-related G-protein coupled receptor member X1 (Homo sapiens), Q96LB2. BAM8-22 antagonism; hits give low values. B-score at 10 µM. 1.3% of 310,000 active;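 active means calcium-response B-score plate-corrected more than 3 library SD below zero, starting fluorescence within 5 deviations, no agonist response on first addition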;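 further: peak minus trough fluorescence over baseline after final BAM8-22 challenge near maximal dose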
RGS4 pot = RGS4 potentiators or activators, primary screen, cell-based, HEK293 M3R inducible RGS4, calcium flux | carbachol calcium flux Fluo4; hits give low values | B-score at 10 µM | 0.92% of 310,000 active | AID 463111, 2010;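 active means B-score of the integrated calcium signal more than 4 SD below the library mean, with starting fluorescence not abnormally high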;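 further: negative B-score means reduced calcium response which marks RGS4 activation or potentiation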
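Test system: HEK293 cells with stable M3R and inducible RGS4; also added: carbachol at ECmax as muscarinic agonist stimulus; schedule: dye loading 30 min 37 °C, buffer rest 30 min RT; technique: kinetic calcium fluorescence imaging with Fluo4-AM dye, 2 µM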
Starred values were filed as active, the others as inactive; i = inactive; · = not tested or not shown. A selection: hits, their analogues and other compounds. The true share with any hit is near 3.5%.

SMILES	MrgX1 ag	MrgX1 allo act	RGS4 inh	MrgX1 antagonist	RGS4 pot
CSc1ccc(NS(=O)(=O)c2ccc(-n3cnnn3)cc2)cc1	i	i	i	i	i
Cc1nc(S/C(=C/c2ccc(-c3ccc(Cl)cc3)o2)C(=O)O)n[nH]1	i	i	i	i	i
Clc1cccc(NCc2nnc(SCc3ccc(Cl)cc3Cl)o2)c1	i	i	i	i	-8.6*
CCOC(=O)C1=NN(C(=O)c2cccc(Br)c2)C(O)(C(C)(C)C)C1 (centres undefined)	96*	i	i	i	i
COc1cccc(CN2C(=O)CCC2(C)C(=O)NCCc2ccc(OC)c(OC)c2)c1 (centres undefined)	i	i	i	i	i
COc1ccc(S(=O)(=O)Nc2nc3ccccc3s2)cc1OC	i	i	i	i	i
Fc1cccc(Cl)c1CNC(c1ccccc1)c1ccccc1	i	i	i	i	-7*
COc1ccc2c(/C=N/Nc3ccc(C(=O)O)cc3)c[nH]c2c1	32*	i	i	i	i
CC1(C)Cc2c(cnn2-c2ccccc2)C(NC(=O)CCCn2cncn2)C1 (centres undefined)	i	i	i	i	i
O=C(CCCC1=NS(=O)(=O)c2ccccc2N1)N1CCN(c2ccc([N+](=O)[O-])cc2)CC1	i	i	i	i	i
O=C(C1CCC1)N1CCN(c2ccnc3cc(Cl)ccc23)CC1	i	i	i	i	i
Cc1cc2sc3ccccc3c(=O)c2c(C)c1O	i	i	i	i	i
COc1ccc(NC(=O)c2ccc(NS(=O)(=O)c3c(C)noc3C)cc2)cc1OC	i	i	i	i	i
COc1ccc(C(=O)NCc2ccc3[nH]c(C)cc3c2)cc1OC	i	i	i	i	i
COc1ccc(CCNC(=O)CCC(=O)N2CC(C)Oc3ccccc32)cc1OC (centres undefined)	i	i	i	i	i
O=C(Nc1cccnc1)c1cc(-c2cccc(Br)c2)nc2ccccc12	i	i	i	i	-7.1*
COc1cc(/C=C2\N=C(c3ccccc3)OC2=O)ccc1OC(C)=O	i	i	i	i	i
CCOC(=O)c1cccc(S(=O)(=O)N2CCCC2)c1	i	i	i	i	i
COc1ccc(C/C(N)=N/O)cc1	i	i	i	-8.3*	i
COc1ccccc1N(CC(O)COc1c(C)cc(C)cc1C)S(=O)(=O)c1ccccc1 (centres undefined)	i	7.9*	i	i	i
COC(=O)C1=NN(C(=O)c2cccc(Br)c2)C(O)(c2ccc(Cl)cc2)C1 (centres undefined)	36*	i	i	i	i
COc1cc(CCC(=O)Nc2c(C(=O)N3CCN(c4ccccc4)CC3)oc3ccccc23)on1	i	i	i	i	i
N#C/C(=C\c1ccc2c(c1)OCO2)C(N)=S	i	7.5*	i	i	i
C#CCOCCOCCOCCNc1nc(N2CCN(C(=O)CCCCCCCCCCNC(=O)[C@@H](CCC(=O)O)n3cc(CCCCCN)nn3)CC2)nc(N2CCN(C(=O)CCCCCCCCCCNC(=O)[C@H](CCCCN)n3cc(C[C@@H](C)CC)nn3)CC2)n1	70*	i	·	i	·
CC(C)CCN(C(=O)C1=COCCO1)c1c(N)n(Cc2ccccc2)c(=O)[nH]c1=O	i	i	i	i	i
SMILES	MrgX1 ag	MrgX1 allo act	RGS4 inh	MrgX1 antagonist	RGS4 pot
COc1ccc(Nc2nc(C)nc3c2oc2ccccc23)c(OC)c1	i	i	i	i	i
CCCCOC(=O)c1ccc(NC(=O)Nc2ccc(OC)c(OC)c2)cc1	i	i	i	i	-7*
COc1cc(C(=O)c2ccccc2)c(OC)cc1C(=O)Nc1ccc(O)cc1	i	i	i	i	i
NC(=O)C1CC(=O)N(c2ccc(OCc3c(Cl)cccc3Cl)cc2)C1 (centres undefined)	i	i	i	i	i
CC(C)C(CCNC1CCN(C)CC1)c1ccc(Cl)cc1 (centres undefined)	i	i	i	i	i
Cc1ccc(NC(=O)CO/N=C/c2ccc(N(C)C)cc2)cc1	i	i	i	-4.8*	i
COc1ccc(/C=N/NC(=S)Nc2ccccc2[N+](=O)[O-])cc1O	i	6.8*	i	i	i
CC(C)Oc1ccc(-c2nn(-c3ccccc3)cc2/C=c2\sc3ncnn3c2=O)cc1	47*	i	·	i	·
CC1=C(C)CS(=O)N(c2ccc(S(N)(=O)=O)cc2)C1 (centres undefined)	53*	i	i	i	i
COc1ccc(CCNC(=O)COC(=O)/C=C/c2ccc(OC)c(OC)c2)cc1	i	i	i	-4.5*	i
Cc1ccc(-c2nnc(N3CCN(C(=O)COc4cccc(C)c4)CC3)c3ccccc23)cc1	i	i	i	i	-7.3*
CC(=O)N(C1=C(Cl)C(=O)c2ccccc2C1=O)C1CCCCC1	i	i	i	-9.6*	i
Cc1nc(-c2nc(-c3c(C(=O)NN)noc3C)cs2)cs1	i	i	i	-5.9*	i
CCOc1ccc(S(=O)(=O)Nc2ccc(C(=O)NCC(C)(C)N3CCOCC3)cc2)cc1	i	i	i	-4.9*	i
CN(C)c1cc(Nc2ccc(O)cc2)c([N+](=O)[O-])c2nonc12	i	i	i	i	i
COc1ccc(S(=O)(=O)N2CCC3(CC2)OCCN3S(=O)(=O)c2ccccc2)cc1OC	i	i	i	i	i
OCCn1c(C(F)(F)F)nc2ccccc21	i	i	i	i	i
COc1cc(/C=N/N=C(N)N)ccc1OCc1ccccc1Cl	i	6.5*	i	i	i
COc1ccc(Nc2nc(-c3cccs3)nc3ccccc23)cc1S(=O)(=O)N1CCOCC1	i	i	i	i	-7.3*
O=C(COC(=O)/C=C/c1cn(-c2ccccc2)nc1-c1ccc2c(c1)OCCO2)NC1CCS(=O)(=O)C1 (centres undefined)	i	i	i	i	-8.5*
COc1cc(/C=N/NC(=O)c2ccc(F)cc2)ccc1OC(=O)c1ccco1	i	i	i	i	i
Cc1ccc(C(=O)N2CCN=C2SCc2ccc([N+](=O)[O-])cc2)cc1	i	i	i	-7.1*	i
